KCNQ1 act: potentiators or activators of KCNQ1 channel, primary screen, cell-based, thallium flux, high-throughput; Potassium voltage-gated channel subfamily KQT member 1 (Homo sapiens), P51787; CHO-K1 KCNQ1, thallium flux FluxOR fluorescence; hits give high values; B-score at 10 µM; 310,000 compounds, 0.35% hits; AID 2648, 2010;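 active = fluorescence ratio B-score, a plate-corrected score, at least three library SD, with initial intensity B-score within 5 SD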
Target sequence (P51787 whole entry, looked up): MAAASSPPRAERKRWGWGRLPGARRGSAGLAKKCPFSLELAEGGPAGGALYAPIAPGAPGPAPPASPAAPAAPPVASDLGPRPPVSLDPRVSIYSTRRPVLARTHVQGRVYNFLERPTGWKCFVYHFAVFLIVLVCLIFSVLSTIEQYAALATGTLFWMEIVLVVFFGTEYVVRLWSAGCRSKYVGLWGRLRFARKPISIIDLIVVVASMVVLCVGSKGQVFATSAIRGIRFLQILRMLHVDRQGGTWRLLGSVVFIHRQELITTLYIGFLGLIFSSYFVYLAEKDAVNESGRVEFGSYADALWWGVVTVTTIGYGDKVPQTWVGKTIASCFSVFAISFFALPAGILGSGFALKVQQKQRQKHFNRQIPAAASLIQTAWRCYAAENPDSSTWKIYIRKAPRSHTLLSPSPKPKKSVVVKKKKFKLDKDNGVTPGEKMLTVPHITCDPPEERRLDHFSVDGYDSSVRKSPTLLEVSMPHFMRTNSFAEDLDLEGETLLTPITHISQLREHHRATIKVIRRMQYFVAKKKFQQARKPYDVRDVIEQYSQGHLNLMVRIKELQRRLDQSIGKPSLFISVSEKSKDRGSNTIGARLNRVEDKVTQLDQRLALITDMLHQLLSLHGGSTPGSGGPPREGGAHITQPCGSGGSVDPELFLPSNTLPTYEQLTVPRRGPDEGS
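Doses: Single concentration per compound, DMSO matched to controls | Test system: KCNQ1-transfected CHO-K1 cells | Timing: 90 min dye loading and 20 min compound exposure, both at room temperature | Measured by: Kinetic FluxOR thallium fluorescence, 10-s 1-Hz baseline, 110-s post-stimulus read | Medium: Assay buffer with matched DMSO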
Kir21 block: inhibitors of mouse Kir2.1 inward-rectifier potassium channel; HEK293-Kir2.1, FluxOR thallium flux fluorescence; hits give low values; B-score at 10 µM; Inward rectifier potassium channel 2 (Mus musculus), P35561; 310,000 compounds, 0.85% hits;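 active = fluorescence ratio B-score at or below minus 3 SD of library scores, with starting-brightness B-score within 2 SD, cut at about -4.2 in these data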;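 also: channel flux triggered by added potassium and thallium sulfate stimulus; B-score of peak minus minimum fluorescence over baseline after thallium stimulus; more negative B-score means stronger Kir2.1 block with less thallium influx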
hERG rescue: hERG rescue from dofetilide block, primary screen, cell-based, CHO-hERG, FluxOR thallium flux, dofetilide IC70 | Voltage-gated inwardly rectifying potassium channel KCNH2 (Homo sapiens), Q12809 | activation (rescue from dofetilide block), less the hit threshold, % at 10 µM | dofetilide IC70 present | 310,000 compounds, 0.51% hits | AID 1511, 2009;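 active = activation above the mean of controls blocked by dofetilide plus 5 SD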;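 also: thallium influx through hERG after potassium depolarization seen as dye fluorescence rise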
KCNQ1 block: inhibitors of human KCNQ1 channel, primary screen, cell-based, thallium flux, high-throughput. CHO-K1 KCNQ1, FluxOR thallium flux fluorescence; hits give high values. B-score at 10 µM. 310,000 compounds, 1.3% hits;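 active = compounds whose thallium flux B-score, printed positive for inhibition, exceeds three library SD while starting fluorescence stays within three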;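 also: channel opened by potassium depolarization with thallium stimulus after 20 min compound exposure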
KCNK9 inh: KCNK9 potassium channel inhibitors, primary screen, HEK293 cells, thallium flux | FluxOR thallium flux fluorescence; hits give low values | B-score at 10 µM | 310,000 compounds, 1.2% hits;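 active = ratio B-score over 3 SD below the library mean, with starting fluorescence within 5 SD of its mean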;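 also: negative B-score means less thallium flux so channel inhibition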
KCNK3 inh: human KCNK3 channel inhibitors, primary screen, CHO cells, FluxOR thallium flux, B-score; 340,000 compounds, 0.84% hits; Potassium channel subfamily K member 3 (Homo sapiens), O14649; FluxOR fluorescence; hits give low values; B-score at 10 µM;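 active = B-score under library mean minus 4 SD, starting fluorescence ratio at most library mean plus 5 SD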;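 also: more negative B-score means stronger inhibition of thallium flux through KCNK3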
Of the large screens only hits and unclear results are named; the others gave an inactive call. Rows were chosen to be rich in hits. Some 3.7% of all compounds tested hit in one or more screens of this group.

COc1ccc(C(=O)C/C(=C\C(=O)c2ccc(C)cc2)c2ccccc2)cc1	KCNQ1 block 6
CC(C)(C)c1cc(CP(=O)(c2ccccc2)c2ccccc2)cc(C(C)(C)C)c1O	KCNQ1 block 6
CCOc1ccc(CN(C)C(=O)[C@H](Cc2ccccc2)NC(=O)OCc2ccccc2)cc1OC	none
O=C(c1ccccc1Cl)N1CCN(Cc2ccc3c(c2)OCO3)CC1	KCNK9 inh -7
COc1ccc(/C=C/c2cc(-c3ccc(C)cc3)o[n+]2C)cc1	KCNQ1 block 9
Cc1cc(Cl)ccc1Oc1ncc(CN2CCN(c3ccccc3)CC2)s1	none
N#Cc1nc(-c2cccc3ccccc23)oc1NCCN1CCCCC1	Kir21 block -4.9
CSc1nc(N)nc(SCC(=O)C23CC4CC(CC(C4)C2)C3)c1C#N	KCNK9 inh -7.45
COC(=O)c1ccc(NC(=O)CN2CCN(CC#N)CC2)cc1	none
COc1ccc(OC)c(-c2csc(NC(=O)CSc3ccc([N+](=O)[O-])cc3)n2)c1	KCNQ1 block 7
CCCCn1c(=O)c(CCC(=O)OCC(=O)Nc2ccc(F)c(Cl)c2)nc2ccccc21	none
Cc1cc(C)c(Cn2cnc(-c3ccc([N+](=O)[O-])cc3)c2)c(C)c1	KCNQ1 block 6
CC(=O)OCCN(C)c1cc(SC(C)C)c2nonc2c1[N+](=O)[O-]	hERG rescue 7.4
COc1ccc(CCC(C)NCc2cc(OC)cc(OC)c2)cc1 (centres undefined)	none
COCCNC(=O)c1cccc(Nc2nc(-c3ccccc3)c3cc(Cl)ccc3n2)c1	KCNK9 inh -6.81
CC(C)N1CSC(=S)N(Cc2ccccc2)C1	none
NC(N)=N/N=C/c1ccc(OCc2ccccc2)cc1	Kir21 block -11
Cc1ccc(-c2noc(N=O)c2NO)cc1	KCNK9 inh -7.05
Cc1ccc(S(=O)(=O)NCC(=O)NCC(=O)OC(C(=O)NC(N)=O)C(C)C)cc1C (centres undefined)	none
CN(C)S(=O)(=O)N1CCC(Oc2cccc(C(=O)N3CCCCCCC3)c2)CC1	none
Cc1nc(N2CCN(C)CC2)c2c(C)c(C(=O)Nc3ccc(C)c(F)c3)sc2n1	Kir21 block -6
CCCCn1c(NCc2ccccc2NS(=O)(=O)c2ccc(C)cc2)nc2ccccc21	KCNQ1 block 7, KCNK9 inh -7.1
O=C1C(SCCO)=C(SCCO)C(=O)c2ccccc21	KCNK3 inh -15 (no result: KCNQ1 act, Kir21 block, hERG rescue, KCNQ1 block, KCNK9 inh)
CN1C(=O)NC(c2ccccc2[N+](=O)[O-])C2=C1CCCC2=O (centres undefined)	KCNQ1 block 6
COc1ccc(CCC(=O)Nc2ccc(Cn3ccnc3)cc2)cc1	none
Cc1cc(S(=O)(=O)N2CCOCC2)ccc1OCC(=O)NCc1ccco1	hERG rescue 6.7
CC(=O)c1cccc(NC(=S)NCCCCc2ccccc2)c1	KCNQ1 block 6
Cn1c(=O)nc2n(Cc3ccccc3)c3ccccc3cc-2c1=O	KCNQ1 act 8
CCNC(=S)N/N=C1\C(=O)c2cccc3cccc1c23	KCNQ1 act 9, hERG rescue 7.9
CCCCC(=O)Nc1nc(C)c(-c2csc(Nc3ccccc3OC)n2)s1	none
COc1ccc(-c2nn(-c3ccccc3)cc2C(=O)Nc2ccc(C(=O)O)cc2)cc1	none
CCOc1ccc(-c2cnc(NCc3cccc4ccccc34)n2CCOC)cc1	KCNQ1 block 10, KCNK3 inh -9.46
C=CCNC(=O)c1c(Br)cnn1-c1ccc(C)cc1	none
CCCCC(=O)Nc1ccccc1CC	none
C=CCN(CC=C)C(=S)NC(=O)c1ccc(C)c(Br)c1	KCNQ1 act 56, hERG rescue 87
COc1ccc(NC(=O)c2cn(-c3ccccc3)nc2-c2cc3ccccc3o2)cc1	KCNQ1 block 7
Fc1cccc(-n2cc(-c3ccccc3)c3c(=S)nc[nH]c32)c1	none
CC(=O)c1c(C)[nH]c(C(=O)OCC(=O)Nc2ccc(Cl)c(S(=O)(=O)N(C)C)c2)c1C	none
Cc1ccsc1/C=N/Nc1ncc(Cl)cc1Cl	KCNQ1 block 6
CCN1CCSc2ccc(C(=O)NCc3ccccc3C)cc21	none
COc1ccc(C(=O)C2CCCN(Cc3ccc(Sc4nncn4C)o3)C2)cc1F (centres undefined)	none
Cc1ccc(C(=O)N(C)CC(=O)Nc2ccc(F)c(F)c2F)o1	none
Cc1oc(C)c2c(=O)ccc3c(c12)OC(N)=C(C#N)C3c1ccccc1Cl (centres undefined)	KCNQ1 block 6
CCCc1cc(=O)[nH]c(SCC(=O)N(Cc2ccccc2)C(C)C)n1	KCNK9 inh -7
CCC(C)c1ccccc1NC(=O)c1cc2cccc([N+](=O)[O-])c2[nH]1 (centres undefined)	KCNQ1 block 8
CC(C)CN(CC(C)C)S(=O)(=O)c1cc([N+](=O)[O-])ccc1N1CCCCCC1	KCNQ1 block 7
COC(=O)C1CCN(S(=O)(=O)c2ccc(Br)s2)CC1	none (no result: KCNQ1 act, Kir21 block, hERG rescue, KCNQ1 block, KCNK9 inh)
CCCCn1c(N)c(N(CC(C)C)C(=O)c2ccc(F)c(S(=O)(=O)N3CCOCC3)c2)c(=O)[nH]c1=O	none
COC(=O)C(Cc1ccccc1)NS(=O)(=O)c1ccc(F)cc1Br (centres undefined)	none
Cc1c(C(C)CCCO)oc(=O)c2c1Oc1c(C)c(C(C)C[C@H](C)O)oc(=O)c1C2 (some centres undefined)	none (no result: KCNQ1 act, Kir21 block, hERG rescue, KCNQ1 block, KCNK9 inh)
COc1cccc(NC(=O)c2cc3cccc(OC)c3o/c2=N\O)c1	KCNQ1 block 7 (no result: KCNK3 inh)
CCc1nnc(NC(=O)C(NC(=O)c2ccccc2Cl)C(C)C)s1 (centres undefined)	none
NC(=O)Cn1c(S(=O)(=O)Cc2ccccc2)nc2ccccc21	none
CCCc1nc2ccccc2n1CCc1ccccc1	Kir21 block -6.3
COc1ccc(NC(C)C(=O)N/N=C/c2ccccc2OCc2cccc(Br)c2)cc1 (centres undefined)	none
Oc1c(Cl)cc(Cl)cc1C=Nc1ccc2c(c1)OCCO2	KCNQ1 act 8
CCCCn1c(N)c(N(CC(C)C)C(=O)CSCC(=O)Nc2ccc(OC)cc2)c(=O)[nH]c1=O	none
CN(C)c1ncc(C2=C(Cl)C(=O)C(N3CCCC3)=C(Cl)C2=O)s1	KCNQ1 block 7
N#Cc1nc(Cc2cccc3ccccc23)oc1NCCCN1CCOCC1	Kir21 block -6
Cc1cccc(NC(=O)/C(C#N)=C\c2ccc(C(=O)O)cc2)c1	none
COc1ccc(CCC(C)NCc2ccc(F)cc2)cc1 (centres undefined)	Kir21 block -6.1

Screening results from PubChem BioAssay.
